From ChEMBL document CHEMBL5055631, “Antitumor properties of novel sesquiterpene lactone analogs as NFκB inhibitors that bind to the IKKβ ubiquitin-like domain (ULD)” (Eur J Med Chem, 2021)

Key:
Format in all cases: functional
[1] = tested on: CCRF-CEM; experiment: Anticancer activity against human CCRF-CEM cells assessed as cell growth inhibition incubated for 48 hrs by sulforhodamine B assay
[2] = tested on: RPMI-8226; experiment: Anticancer activity against human RPMI-8226 cells assessed as cell growth inhibition incubated for 48 hrs by SRB method
[3] = tested on: SR; experiment: Anticancer activity against human SR cells assessed as cell growth inhibition incubated for 48 hrs by SRB method
Method in brief: (§1)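 NCI-60 panel (DTP). Cells in RPMI 1640 with 5% FBS, 2 mM L-glutamine, seeded at 5,000–40,000 per well by doubling time and preincubated 24 h at 37 °C, 5% CO2. Time-zero plates TCA-fixed. DMSO stocks diluted in medium with gentamicin, tested at 100 μM, 10 μM, 1 μM, 0.1 μM and 10 nM for 48 h. Cells fixed with cold TCA, stained with SRB, absorbance read at 515 nm.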

[4] = tested on: A549; experiment: Anticancer activity against human A549 cells assessed as cell growth inhibition incubated for 48 hrs by SRB method; method in brief: as §1
[5] = tested on: EKVX; experiment: Anticancer activity against human EKVX cells assessed as cell growth inhibition incubated for 48 hrs by SRB method; method in brief: as §1
[6] = tested on: HOP-62; experiment: Anticancer activity against human HOP-62 cells assessed as cell growth inhibition incubated for 48 hrs by SRB method; method in brief: as §1
[7] = tested on: MOLT-4; experiment: Anticancer activity against human MOLT-4 assessed as cell growth inhibition incubated for 48 hrs by SRB method
[8] = tested on: HOP-92; experiment: Anticancer activity against human HOP-92 cells assessed as cell growth inhibition incubated for 48 hrs by SRB method
[9] = tested on: K562; experiment: Anticancer activity against human K562 cells assessed as cell growth inhibition incubated for 48 hrs by SRB method
[10] = tested on: HL-60(TB); experiment: Anticancer activity against human HL-60(TB) cells assessed as cell growth inhibition incubated for 48 hrs by SRB method
[11] = tested on: NCI-H226; experiment: Anticancer activity against human NCI-H226 cells assessed as cell growth inhibition incubated for 48 hrs by SRB method; method in brief: as §1
[12] = tested on: NCI-H23; experiment: Anticancer activity against human NCI-H23 cells assessed as cell growth inhibition incubated for 48 hrs by SRB method; method in brief: as §1
[13] = tested on: NCI-H460; experiment: Anticancer activity against human NCI-H460 cells assessed as cell growth inhibition incubated for 48 hrs by SRB method; method in brief: as §1
[14] = tested on: NCI-H522; experiment: Anticancer activity against human NCI-H522 cells assessed as cell growth inhibition incubated for 48 hrs by SRB method
[15] = tested on: COLO 205; experiment: Anticancer activity against human COLO 205 cells assessed as cell growth inhibition incubated for 48 hrs by SRB method
[16] = tested on: HCC 2998; experiment: Anticancer activity against human HCC 2998 cells assessed as cell growth inhibition incubated for 48 hrs by SRB method; method in brief: as §1
[17] = tested on: HCT-116; experiment: Anticancer activity against human HCT-116 cells assessed as cell growth inhibition incubated for 48 hrs by SRB method; method in brief: as §1
[18] = tested on: HCT-15; experiment: Anticancer activity against human HCT-15 cells assessed as cell growth inhibition incubated for 48 hrs by SRB method; method in brief: as §1
[19] = tested on: HT-29; experiment: Anticancer activity against human HT29 cells assessed as cell growth inhibition incubated for 48 hrs by SRB method; method in brief: as §1
[20] = tested on: KM12; experiment: Anticancer activity against human KM12 cells assessed as cell growth inhibition incubated for 48 hrs by SRB method; method in brief: as §1
[21] = tested on: SW-620; experiment: Anticancer activity against human SW-620 cells assessed as cell growth inhibition incubated for 48 hrs by SRB method
[22] = tested on: SF-268; experiment: Anticancer activity against human SF-268 cells assessed as cell growth inhibition incubated for 48 hrs by SRB method; method in brief: as §1
[23] = tested on: SF-295; experiment: Anticancer activity against human SF-295 cells assessed as cell growth inhibition incubated for 48 hrs by SRB method; method in brief: as §1
[24] = tested on: SF-539; experiment: Anticancer activity against human SF-539 cells assessed as cell growth inhibition incubated for 48 hrs by SRB method
[25] = tested on: SNB-19; experiment: Anticancer activity against human SNB-19 cells assessed as cell growth inhibition incubated for 48 hrs by SRB method; method in brief: as §1
[26] = tested on: SNB-75; experiment: Anticancer activity against human SNB-75 cells assessed as cell growth inhibition incubated for 48 hrs by SRB method
[27] = tested on: U-251; experiment: Anticancer activity against human U-251 cells assessed as cell growth inhibition incubated for 48 hrs by SRB method
Method in brief: (§2)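 NCI-60 panel, SRB assay. Cells grown in RPMI 1640 with 5% FBS and 2 mM L-glutamine, seeded at 5,000–40,000 cells/well depending on doubling time, and preincubated 24 h at 37 °C with 5% CO2. Time-zero plates were TCA-fixed. Compounds came from DMSO stocks and were tested at 100 μM, 10 μM, 1 μM, 0.1 μM and 10 nM for 48 h. Cells were fixed with cold TCA and stained with 0.4% SRB, and the dye was solubilized in 10 mM Tris base with A515 read.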

[28] = tested on: LOX IMVI; experiment: Anticancer activity against human LOX IMVI cells assessed as cell growth inhibition incubated for 48 hrs by SRB method
[29] = tested on: Malme-3M; experiment: Anticancer activity against human MALME-3M cells assessed as cell growth inhibition incubated for 48 hrs by SRB method
[30] = tested on: M14; experiment: Anticancer activity against human M14 cells assessed as cell growth inhibition incubated for 48 hrs by SRB method; method in brief: as §1
[31] = tested on: MDA-MB-435; experiment: Anticancer activity against human MDA-MB-435 cells assessed as cell growth inhibition incubated for 48 hrs by SRB method; method in brief: as §1
[32] = tested on: OVCAR-5; experiment: Anticancer activity against human OVCAR-5 cells assessed as cell growth inhibition incubated for 48 hrs by SRB method
[33] = tested on: OVCAR-8; experiment: Anticancer activity against human OVCAR-8 cells assessed as cell growth inhibition incubated for 48 hrs by SRB method; method in brief: as §1
[34] = tested on: 786-0; experiment: Anticancer activity against human 786-0 cells assessed as cell growth inhibition incubated for 48 hrs by SRB method; method in brief: as §1
[35] = tested on: RXF 393; experiment: Anticancer activity against human RXF 393 cells assessed as cell growth inhibition incubated for 48 hrs by SRB method; method in brief: as §1
[36] = tested on: PC-3; experiment: Anticancer activity against human PC-3 cells assessed as cell growth inhibition incubated for 48 hrs by SRB method; method in brief: as §1
[37] = Anticancer activity against human HS 578T cells assessed as cell growth inhibition incubated for 48 hrs by SRB method
[38] = tested on: MDA-MB-468; experiment: Anticancer activity against human MDA-MB-468 cells assessed as cell growth inhibition incubated for 48 hrs by SRB method; method in brief: as §1
[39] = tested on: SK-MEL-28; experiment: Anticancer activity against human SK-MEL-28 cells assessed as cell growth inhibition incubated for 48 hrs by SRB method; method in brief: as §1
[40] = tested on: UACC-257; experiment: Anticancer activity against human UACC-257 assessed as cell growth inhibition incubated for 48 hrs by SRB method; method in brief: as §2
[41] = tested on: UACC-62; experiment: Anticancer activity against human UACC-62 cells assessed as cell growth inhibition incubated for 48 hrs by SRB method; method in brief: as §2
[42] = tested on: IGROV-1; experiment: Anticancer activity against human IGROV-1 cells assessed as cell growth inhibition incubated for 48 hrs by SRB method; method in brief: as §1
[43] = tested on: OVCAR-4; experiment: Anticancer activity against human OVCAR-4 cells assessed as cell growth inhibition incubated for 48 hrs by SRB method
[44] = tested on: NCI/ADR-RES; experiment: Anticancer activity against human NCI/ADR-RES cells assessed as cell growth inhibition incubated for 48 hrs by SRB method; method in brief: as §1
[45] = tested on: A498; experiment: Anticancer activity against human A498 cells assessed as cell growth inhibition incubated for 48 hrs by SRB method; method in brief: as §1
[46] = tested on: ACHN; experiment: Anticancer activity against human ACHN cells assessed as cell growth inhibition incubated for 48 hrs by SRB method; method in brief: as §1
[47] = tested on: CAKI-1; experiment: Anticancer activity against human CAKI-1 cells assessed as cell growth inhibition incubated for 48 hrs by SRB method; method in brief: as §1
[48] = tested on: TK-10; experiment: Anticancer activity against human TK-10 cells assessed as cell growth inhibition incubated for 48 hrs by SRB method; method in brief: as §2
[49] = tested on: UO-31; experiment: Anticancer activity against human UO-31 cells assessed as cell growth inhibition incubated for 48 hrs by SRB method
Method in brief: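 NCI-60 panel, SRB assay. Time-zero plates were TCA-fixed. Compounds came from DMSO stocks and were tested at 100 μM, 10 μM, 1 μM, 0.1 μM and 10 nM for 48 h. Cells were fixed with cold TCA and stained with 0.4% SRB, and the dye was solubilized in 10 mM Tris base with A515 read.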

[50] = tested on: DU-145; experiment: Anticancer activity against human DU-145 cells assessed as cell growth inhibition incubated for 48 hrs by SRB method; method in brief: as §1
[51] = tested on: MCF7; experiment: Anticancer activity against human MCF7 cells assessed as cell growth inhibition incubated for 48 hrs by SRB method; method in brief: as §1
[52] = tested on: MDA-MB-231; experiment: Anticancer activity against human MDA-MB-231 cells assessed as cell growth inhibition incubated for 48 hrs by SRB method; method in brief: as §1
[53] = tested on: BT-549; experiment: Anticancer activity against human BT-549 cells assessed as cell growth inhibition incubated for 48 hrs by SRB method; method in brief: as §1
[54] = tested on: T47D; experiment: Anticancer activity against human T47D cells assessed as cell growth inhibition incubated for 48 hrs by SRB method; method in brief: as §1

C=C1C(=O)O[C@H]2[C@H]1CC/C(COC(=O)NCCc1ccc(Br)cc1)=C\CC[C@@]1(C)O[C@@H]21
GI50 [1]: 270 nM | GI50 [2]: 620 nM | GI50 [3]: 430 nM | GI50 [4]: 2.59 µM | GI50 [5]: 1540 nM | GI50 [6]: 1.99 µM | GI50 [7]: 1690 nM | GI50 [8]: 1280 nM | GI50 [9]: 530 nM | GI50 [10]: 1060 nM | GI50 [11]: 1720 nM | GI50 [12]: 1720 nM | GI50 [13]: 2060 nM | GI50 [14]: 1160 nM | GI50 [15]: 1820 nM | GI50 [16]: 1710 nM | GI50 [17]: 470 nM | GI50 [18]: 1010 nM | GI50 [19]: 1320 nM | GI50 [20]: 1.95 µM | GI50 [21]: 710 nM | GI50 [22]: 1560 nM | GI50 [23]: 3.81 µM | GI50 [24]: 1460 nM | GI50 [25]: 1390 nM | GI50 [26]: 1200 nM | GI50 [27]: 1400 nM | GI50 [28]: 1180 nM | GI50 [29]: 2090 nM | GI50 [30]: 1260 nM | GI50 [31]: 1580 nM | GI50 [32]: 980 nM | GI50 [33]: 1560 nM | GI50 [34]: 1490 nM | GI50 [35]: 1320 nM | GI50 [36]: 1730 nM | GI50 [37]: 410 nM | GI50 [38]: 840 nM

C=C1C(=O)O[C@H]2[C@H]1CC/C(COC(=O)NCCc1cccc(OC)c1)=C\CC[C@@]1(C)O[C@@H]21
GI50 [1]: 340 nM | GI50 [2]: 910 nM | GI50 [3]: 510 nM | GI50 [4]: 7.28 µM | GI50 [5]: 1780 nM | GI50 [6]: 4.39 µM | GI50 [7]: 2090 nM | GI50 [8]: 1840 nM | GI50 [9]: 610 nM | GI50 [10]: 1360 nM | GI50 [11]: 1570 nM | GI50 [12]: 1860 nM | GI50 [13]: 3940 nM | GI50 [14]: 1020 nM | GI50 [15]: 1550 nM | GI50 [16]: 1680 nM | GI50 [17]: 710 nM | GI50 [18]: 1020 nM | GI50 [19]: 1140 nM | GI50 [20]: 4.27 µM | GI50 [21]: 520 nM | GI50 [22]: 1780 nM | GI50 [23]: 7.26 µM | GI50 [24]: 1490 nM | GI50 [25]: 1430 nM | GI50 [26]: 1470 nM | GI50 [28]: 1340 nM | GI50 [29]: 1840 nM | GI50 [30]: 1290 nM | GI50 [31]: 1580 nM | GI50 [39]: 1730 nM | GI50 [40]: 1990 nM | GI50 [41]: 6.23 µM | GI50 [42]: 1530 nM | GI50 [43]: 1260 nM | GI50 [32]: 990 nM | GI50 [33]: 1780 nM | GI50 [44]: 2250 nM | GI50 [34]: 2260 nM | GI50 [45]: 2950 nM | GI50 [46]: 1370 nM | GI50 [47]: 2350 nM | GI50 [35]: 1120 nM | GI50 [48]: 1.19 µM | GI50 [49]: 670 nM | GI50 [36]: 1610 nM | GI50 [50]: 1390 nM | GI50 [51]: 2300 nM | GI50 [52]: 890 nM | GI50 [37]: 490 nM | GI50 [53]: 1560 nM | GI50 [54]: 3.43 µM | GI50 [38]: 850 nM

C=C1C(=O)O[C@@H]2C3O[C@]3(C)CC/C=C(\C)CC[C@@H]12 (some centres undefined)
GI50 [17]: 10000 nM | GI50 [41]: 3.48 µM | GI50 [48]: 10 µM
